Measured values: ChEMBL document CHEMBL1127053, “3,4-Dimethyl-4-(3-hydroxyphenyl)piperidines: opioid antagonists with potent anorectant activity” (J Med Chem, 1993)

Legend:
Rattus norvegicus [1] = test: Tested for concentration required to reduce the food consumption by 20 % subcutaneously; type: functional
Summary of the method: (§1)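 Obese Zucker rats, 3-4 months old, trained to eat only 8 am-4 pm. Groups of 4 (2 male, 2 female), with one saline control group daily. Compound in saline with 10% DMSO, given sc on 3 consecutive days, typical doses 5.0-0.08 mg/kg (0.02-20 in some cases). Intake measured over the first 4 h. ED20 from regression of the linear portion of the dose-response curve.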

[2] = target: Kappa-type opioid receptor (Cavia porcellus, UniProt P41144); test: Binding affinity towards kappa opioid receptor by displacement of [3H]EKC in guinea pig cortical tissue
Summary of the method: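 Radioligand displacement. Kappa: [3H]EKC, guinea pig cortex, with fentanyl and DADL added to block mu/delta binding. Delta: [3H]DADL, rat brain homogenate.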

[3] = target: Kappa-type opioid receptor (Mus musculus) (UniProt P33534); test: Antagonist activity towards U50 488 induced kappa opioid receptor by mouse writhing assay at 2.5 mg/kg subcutaneously; type: functional, organism-based; set-up: dose 2.5 mg/kg
Summary of the method: (§2)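 Mouse acetic acid writhing: 0.6% acetic acid ip, writhes counted for 10 min starting 5 min after injection. 5 mice/point, ≥5 doses varied 2-fold, each mouse used once. AD50 = antagonist dose reducing agonist-induced writhing inhibition to 50%.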

[4] = target: Kappa-type opioid receptor (Rattus norvegicus) (UniProt P34975); test: Antagonism of bremazocine induced kappa receptor diuresis in rats at a concentration of 0.08 mg/kg subcutaneously; type: functional, organism-based; set-up: dose 0.08 mg/kg
Summary of the method: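 Male Long-Evans hooded rats (350-500 g), reused no more than twice weekly. Bremazocine 0.08 mg/kg sc, test antagonist sc on the opposite side without delay. Rats housed in metabolism cages; urine volume recorded at 2 and 5 h. 3 rats/dose, doses varied 2-fold. AD50 = dose reducing cumulative 5-h induced urination by 50%.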

[5] = target: Mu-type opioid receptor (Mus musculus) (UniProt P42866); test: Antagonistic activity towards morphine induced mu-opioid receptor by mouse writhing assay at 1.25 mg/kg subcutaneously; type: functional, organism-based; set-up: dose 1.25 mg/kg
Summary of the method: as §2, with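 “injection. Agonist (morphine 1.25 mg/kg or U50,488 2.5 mg/kg) and antagonist given sc 20 min before acid.” for “injection.”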

Mu-type opioid receptor = Mu-type opioid receptor (Rattus norvegicus, UniProt P33535); test: Binding affinity towards mu-opioid receptor by the displacement of [3H]Nal in rat brain homogenates; type: tissue-based
Rattus norvegicus [6] = test: Tested for concentration required to reduce the food consumption by 20 % subcutaneously; effect on feeding was minimal and not dose related; type: functional; conditions: sc; summary of the method: as §1
[7] = target: Kappa-type opioid receptor (Cavia porcellus) (UniProt P41144); test: Binding affinity towards kappa-opioid receptor by displacement of [3H]EKC in guinea pig cortical tissue at 10 nM
Summary of the method: (§3)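 [3H]EKC binding to guinea pig cortical tissue, with fentanyl and DADL present to block mu and delta sites. Percent displacement measured at 10 and 100 nM test compound, run in triplicate.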

[8] = target: Kappa-type opioid receptor (Cavia porcellus) (UniProt P41144); test: Binding affinity towards kappa-opioid receptor by displacement of [3H]EKC in guinea pig cortical tissue at 100 nM; summary of the method: as §3
Rattus norvegicus [9] = test: Tested for concentration required to reduce the food consumption by 20 % subcutaneously; The maximum effect achievedwas approximately 20% and not dose related; type: functional; conditions: sc; summary of the method: as §1
[10] = Rattus norvegicus, sc, read-out: ED50

Kappa-type opioid receptor, sequence (P41144 whole entry): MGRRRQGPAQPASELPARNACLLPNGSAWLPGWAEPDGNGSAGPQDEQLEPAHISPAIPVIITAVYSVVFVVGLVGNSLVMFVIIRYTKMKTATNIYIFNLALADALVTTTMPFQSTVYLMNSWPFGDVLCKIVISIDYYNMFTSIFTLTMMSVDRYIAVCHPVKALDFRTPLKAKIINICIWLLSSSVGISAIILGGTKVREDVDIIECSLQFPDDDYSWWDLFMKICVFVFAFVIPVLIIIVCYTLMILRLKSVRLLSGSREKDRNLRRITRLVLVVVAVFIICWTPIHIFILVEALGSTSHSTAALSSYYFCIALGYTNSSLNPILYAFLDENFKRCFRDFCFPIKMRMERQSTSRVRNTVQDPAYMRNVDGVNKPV
Kappa-type opioid receptor (Mus musculus), sequence (P33534 whole entry): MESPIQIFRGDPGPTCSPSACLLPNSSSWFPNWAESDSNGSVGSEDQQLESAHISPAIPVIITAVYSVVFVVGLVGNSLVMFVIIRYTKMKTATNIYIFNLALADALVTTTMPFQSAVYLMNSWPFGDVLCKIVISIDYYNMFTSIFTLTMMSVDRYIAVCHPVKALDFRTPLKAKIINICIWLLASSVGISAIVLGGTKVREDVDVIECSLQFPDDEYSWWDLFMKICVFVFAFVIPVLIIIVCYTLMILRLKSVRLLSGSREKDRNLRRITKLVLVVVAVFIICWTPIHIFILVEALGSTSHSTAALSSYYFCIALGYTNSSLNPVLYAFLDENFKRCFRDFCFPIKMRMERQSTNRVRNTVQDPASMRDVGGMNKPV
Kappa-type opioid receptor (Rattus norvegicus), sequence (P34975 whole entry): as the sequence (P33534 whole entry) above, with D11E, S17A, S51P, A308V counted along it
Mu-type opioid receptor, sequence (P33535 whole entry): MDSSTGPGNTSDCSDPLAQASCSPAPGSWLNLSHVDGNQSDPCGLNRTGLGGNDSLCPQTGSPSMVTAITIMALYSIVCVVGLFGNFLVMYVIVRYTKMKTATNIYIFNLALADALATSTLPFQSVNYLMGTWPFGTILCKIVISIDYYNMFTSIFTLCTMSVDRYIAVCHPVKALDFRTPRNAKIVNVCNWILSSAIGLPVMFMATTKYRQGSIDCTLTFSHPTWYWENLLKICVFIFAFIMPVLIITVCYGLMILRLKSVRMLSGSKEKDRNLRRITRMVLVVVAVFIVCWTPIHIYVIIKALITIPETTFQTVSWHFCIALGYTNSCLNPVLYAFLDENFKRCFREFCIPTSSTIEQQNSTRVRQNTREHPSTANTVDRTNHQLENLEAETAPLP
Mu-type opioid receptor (Mus musculus), sequence (P42866 whole entry): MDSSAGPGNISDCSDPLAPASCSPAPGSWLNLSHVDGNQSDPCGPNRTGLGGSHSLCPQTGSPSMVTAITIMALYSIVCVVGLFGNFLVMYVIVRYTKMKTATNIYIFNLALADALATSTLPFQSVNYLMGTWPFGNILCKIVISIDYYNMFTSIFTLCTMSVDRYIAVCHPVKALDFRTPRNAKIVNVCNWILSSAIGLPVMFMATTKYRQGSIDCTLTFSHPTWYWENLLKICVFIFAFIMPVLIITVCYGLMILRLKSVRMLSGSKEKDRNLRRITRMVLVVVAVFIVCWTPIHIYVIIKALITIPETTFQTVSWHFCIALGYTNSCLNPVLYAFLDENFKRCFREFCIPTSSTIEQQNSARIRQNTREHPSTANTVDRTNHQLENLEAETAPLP
Kappa-type opioid receptor (Cavia porcellus), sequence (P41144 whole entry): as the sequence (P41144 whole entry) above

Compound	ED50 (Rattus norvegicus [1]; [10])	Ki [2]	AD50 [3]	AD50 [4]	AD50 [5]	Ki (Mu-type opioid receptor)	ED50 (Rattus norvegicus [6])	Displacement [7]	Displacement [8]	ED50 (Rattus norvegicus [9])	ED50 (Rattus norvegicus [1])
C[C@H]1CN(CCCC2CCCC2)CC[C@@]1(C)c1cccc(O)c1	1.2 mg/kg	3.4 nM	0.13 mg/kg	0.79 mg/kg	0.12 mg/kg	0.37 nM					
C[C@H]1CN(CCC(O)C2CCCCC2)CC[C@@]1(C)c1cccc(O)c1 (stereo partly specified)	0.05 mg/kg	4.8 nM	0.14 mg/kg	0.49 mg/kg	0.07 mg/kg	0.29 nM					
C[C@@H]1CN(CC[C@@H](O)C2CCCCC2)CC[C@]1(C)c1cccc(O)c1		14.3 nM	0.52 mg/kg	5.2 mg/kg	0.52 mg/kg	2.2 nM	> 1.25 mg/kg				
CC(C)C(O)CCN1CC[C@@](C)(c2cccc(O)c2)[C@@H](C)C1 (stereo partly specified)	0.65 mg/kg	6.9 nM	0.35 mg/kg	0.17 mg/kg	0.14 mg/kg	2.6 nM					
C[C@H]1CN(CCCc2ccsc2)CC[C@@]1(C)c1cccc(O)c1	0.06 mg/kg		0.24 mg/kg	1.9 mg/kg	0.12 mg/kg						
C[C@H]1CN(CCC(=O)C2CCCCC2)CC[C@@]1(C)c1cccc(O)c1	0.13 mg/kg	3.9 nM	0.26 mg/kg		0.12 mg/kg	0.34 nM					
C=C(C)CCCN1CC[C@@](C)(c2cccc(O)c2)[C@@H](C)C1	0.29 mg/kg	21 nM	0.095 mg/kg	0.39 mg/kg	0.077 mg/kg	0.17 nM					
CCCCCCCN1CC[C@@](C)(c2cccc(O)c2)[C@@H](C)C1	0.4 mg/kg		> 0.64 mg/kg	3.3 mg/kg	0.21 mg/kg			57%	87%		
C[C@H]1CN(CCC(O)C2CCCC2)CC[C@@]1(C)c1cccc(O)c1 (stereo partly specified)	0.09 mg/kg	5.5 nM	0.08 mg/kg	0.99 mg/kg	0.04 mg/kg	0.41 nM					
CC(C)CCCCN1CC[C@](C)(c2cccc(O)c2)[C@H](C)C1	0.14 mg/kg	3.04 nM	0.89 mg/kg	4.75 mg/kg	0.35 mg/kg	1.36 nM					
O=C1CC[C@@]2(O)[C@H]3Cc4ccc(O)c5c4[C@@]2(CCN3CC2CC2)[C@H]1O5 [NALTREXONE]										1.7 mg/kg	
C[C@H]1CN(CC[C@@H](O)C2CCCCC2)CC[C@@]1(C)c1cccc(O)c1	0.16 mg/kg	11.4 nM	0.36 mg/kg	1.1 mg/kg	0.03 mg/kg	2.4 nM					
CCCCCCN1CC[C@@](C)(c2cccc(O)c2)[C@@H](C)C1 (stereo in doubt; 37)						1.1 nM					0.19 mg/kg
C[C@H]1CN(C)CC[C@@]1(C)c1cccc(O)c1	4.1 mg/kg		> 5 mg/kg	> 5 mg/kg							
CC(C)CCCCN1CC[C@@](C)(c2cccc(O)c2)[C@@H](C)C1 (stereo in doubt; 21) [listing 1 of 2 here]			0.24 mg/kg	0.39 mg/kg	0.58 mg/kg						
CC(C)CCCCN1CC[C@@](C)(c2cccc(O)c2)[C@@H](C)C1 (stereo in doubt; 21) [listing 2 of 2 here]		5.9 nM				0.46 nM					0.06 mg/kg
CC(C)CCCCN1CC[C@@](C)(c2cccc(O)c2)[C@@H](C)C1 (stereo in doubt; 39)			0.22 mg/kg	1.31 mg/kg	0.08 mg/kg						
C[C@H]1CN(CCCC2CCCCC2)CC[C@@]1(C)c1cccc(O)c1	0.12 mg/kg	2.3 nM	0.19 mg/kg	1 mg/kg	0.35 mg/kg	0.49 nM					
C[C@H]1CN(CCC2CCCC2)CC[C@@]1(C)c1cccc(O)c1	0.34 mg/kg	7.2 nM	0.22 mg/kg	0.67 mg/kg	0.14 mg/kg	2.3 nM					
C[C@H]1CN(CCC2CCCCC2)CC[C@@]1(C)c1cccc(O)c1	3.6 mg/kg	2.3 nM	0.12 mg/kg	0.69 mg/kg	0.1 mg/kg	0.65 nM					
